Consider 15 molecules from ChEMBL document CHEMBL2417461, “Spectroscopic, computational modeling and cytotoxicity of a series of meso-phenyl and meso-thienyl-BODIPYs” (Bioorg Med Chem, 2013).

One may read the IC50 as the concentration that inhibits the measured activity by half. Lower therefore signals higher potency.

Data set [1] is described as follows: Ratio of IC50 for dark toxicity in human Hep2 cells to IC50 for phototoxicity in human Hep2 cells. The data set is classed as cell-based. The settings on record: HEp-2 cells, read-out: Ratio IC50.
For a further data set, the system named is HEp-2. The data set is described as follows: Phototoxicity in human Hep2 cells incubated for 24 hrs followed by 1.5 J/cm'2 light irradiation for 20 mins measured after 24 hrs by Cell Titre Blue assay. The settings on record: HEp-2, light or radiation study. The format is functional, cell-based. An outline of the steps:
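HEp2 cells given 3.125–200 μM compound for 24 h at 37 °C, then washed and refed. Irradiated on ice for 20 min with a 100 W halogen lamp through a 610 nm long-pass filter and a water IR filter, about 1.5 J/cm². After 24 h more, 20% Cell Titer Blue for 4 h, read at 570/615 nm. IC50 from dose–response curves.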

Data set [2] in a line: Dark toxicity in human Hep2 cells after 24 hrs by Cell Titre Blue assay. The data set is classed as cell-based. The settings on record: HEp-2 cells. An outline of the steps:
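HEp2 cells seeded 15,000/well. Compound at 12.5–400 μM (vehicle DMSO/Cremophor EL) for 24 h at 37 °C in the dark, five replicates per concentration. Washed, then 20% Cell Titer Blue for 4 h. Fluorescence read at 570/615 nm as % viable cells, IC50 taken from dose–response curves.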

A short description of data set [3]: Induction of singlet oxygen generation assessed as decrease in DPBF absorbance at 5 uM followed by 71 W light irradiation for 1 hr by spectrophotometry. The format is physicochemical. In outline: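 Compound at 5 μM with 50 μM DPBF in DMSO, 2 mL, irradiated 1 h with a 71 W source through a 500 nm long-pass filter. DPBF absorbance at 410 nm sampled every 15 min. Rate of absorbance decrease referenced to methylene blue at equal concentration.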

Data set [4] in a line: Cellular uptake in human Hep2 cell mitochondria at 10 uM after 24 hrs by micro plate reader analysis. The settings on record: hep-2, 24 h. The data set is classed as ADME. In outline:
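HEp2 cells (DMEM:AMEM 50:50, 10% FBS) seeded 15,000/well, grown overnight, then given 10 μM compound in medium with 5% FBS for 0–24 h. Washed with PBS, lysed in 0.25% Triton X-100. Compound fluorescence read at 355/520 nm against standard curve, cell number by CyQuant at 485/520 nm. Uptake given per cell.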

With `CC1=C(I)C(C)=[N+]2C1=C(c1cc(C(C)(C)C)cc(C(C)(C)C)c1)c1c(C)c(I)c(C)n1[B-]2(F)F`, the selectivity ratio in data set [1] was above 2. In the data set with HEp-2, the IC50 was above 200 µM. The same molecule returned an IC50 at 24 h in data set [2] above 400 µM.

Regarding `COc1cc(OC)cc(C2=C3C(C)=C(I)C(C)=[N+]3[B-](F)(F)n3c(C)c(I)c(C)c32)c1`, in data set [3], the result was Active. Besides, in data set [4], the Drug uptake result is given as “Active”. For the same molecule, the selectivity ratio in data set [1] was above 100. For the same molecule, in the data set on HEp-2, the IC50 was found to be 4 µM. In data set [2], this molecule had a concentration for half-maximal inhibition (IC50) at 24 h above 400 µM.

As to `COC(=O)c1ccc(C2=C3C(C)=C(I)C(C)=[N+]3[B-](F)(F)n3c(C)c(I)c(C)c32)cc1`, the selectivity ratio in data set [1] was above 2. In the data set with HEp-2, the half-maximal inhibitory concentration (IC50) was above 200 µM. The molecule also showed a concentration for half-maximal inhibition (IC50) at 24 h in data set [2] above 400 µM.

Take `CC1=C(I)C(C)=[N+]2C1=C(c1ccc(Br)cc1)c1c(C)c(I)c(C)n1[B-]2(F)F`: in data set [4], the Drug uptake entry is “Active”. For the same molecule, the selectivity ratio in data set [1] was above 15. The molecule also came in with an IC50 with HEp-2 of 28 µM. The IC50 at 24 h in data set [2] is above 400 µM.

`CC1=CC(C)=[N+]2C1=C(c1cccs1)c1c(C)cc(C)n1[B-]2(F)F`: the selectivity ratio in data set [1] is above 3. Further, the IC50 with HEp-2 was above 100 µM. In addition, the IC50 at 24 h in data set [2] is above 300 µM.

For the molecule `CC1=C(I)C(C)=[N+]2C1=C(c1ccc(Br)s1)c1c(C)c(I)c(C)n1[B-]2(F)F`, the selectivity ratio in data set [1] was above 2. Moreover, the half-inhibitory concentration (IC50) with HEp-2 is above 200 µM. Besides, in data set [2], the 50% inhibitory concentration (IC50) at 24 h is above 400 µM.

Regarding `CC1=C(I)C(C)=[N+]2C1=C(c1ccc(-c3cccs3)s1)c1c(C)c(I)c(C)n1[B-]2(F)F`, the selectivity ratio in data set [1] is above 2. The same molecule showed a 50% inhibitory concentration (IC50) in the data set on HEp-2 above 200 µM. Further, in data set [2], the 50% inhibitory concentration (IC50) at 24 h was above 400 µM.

Take `CC1=C(I)C(C)=[N+]2C1=C(c1cccs1)c1c(C)c(I)c(C)n1[B-]2(F)F`: the result in data set [3] was Active. Further, the Drug uptake result in data set [4] is “Active”. Moreover, the selectivity ratio in data set [1] is above 30. It took 14 µM to reach half-maximal inhibition in the data set with HEp-2 (IC50). Besides, the IC50 at 24 h in data set [2] was above 400 µM.

For the molecule `CC1=C(I)C(C)=[N+]2C1=C(c1ccc(-c3ccc(Br)s3)s1)c1c(C)c(I)c(C)n1[B-]2(F)F`, the outcome in data set [3] was Active. Also, the Drug uptake entry in data set [4] is reported as “Active”. Besides, in data set [1], the selectivity ratio came out at 2.3. Half-maximal inhibition in the data set on HEp-2 (IC50) required 3.5 µM. This molecule also displayed an IC50 at 24 h in data set [2] of 8 µM.

Regarding `CC1=CC(C)=[N+]2C1=C(c1ccc(-c3cccs3)s1)c1c(C)cc(C)n1[B-]2(F)F`, the selectivity ratio in data set [1] is above 4. In the data set with HEp-2, the IC50 was above 100 µM. Moreover, the IC50 at 24 h in data set [2] is above 400 µM.

Regarding `COC(=O)c1ccc(C2=C3C(C)=CC(C)=[N+]3[B-](F)(F)n3c(C)cc(C)c32)cc1`, the selectivity ratio in data set [1] is above 4. For the same molecule, the half-maximal inhibitory concentration (IC50) with HEp-2 is above 100 µM. In data set [2], the IC50 at 24 h was above 400 µM.

Regarding `CC1=CC(C)=[N+]2C1=C(c1ccc(-c3ccc(Br)s3)s1)c1c(C)cc(C)n1[B-]2(F)F`, in data set [1], the selectivity ratio was above 3.5. Further, in the data set on HEp-2, 82 µM corresponded to half-maximal inhibition (IC50). Moreover, in data set [2], the IC50 at 24 h was above 300 µM.

On to `COc1ccc(C2=C3C(C)=C(I)C(C)=[N+]3[B-](F)(F)n3c(C)c(I)c(C)c32)cc1OC`, for which, in data set [3], the result was Active. The Drug uptake result in data set [4] is given as “Active”. In data set [1], the selectivity ratio is above 53. Moreover, half-maximal inhibition with HEp-2 (IC50) required 7.5 µM. Further, the IC50 at 24 h in data set [2] is above 400 µM.

As to `CC1=C(I)C(C)=[N+]2C1=C(c1c(F)c(F)c(F)c(F)c1F)c1c(C)c(I)c(C)n1[B-]2(F)F`, the selectivity ratio in data set [1] is above 2. The IC50 in the data set with HEp-2 is above 200 µM. The IC50 at 24 h in data set [2] is above 400 µM.

For `CC1=C(I)C(C)=[N+]2C1=C(c1ccccc1)c1c(C)c(I)c(C)n1[B-]2(F)F`, in data set [3], the result was Active. Moreover, the Drug uptake result in data set [4] is listed as “Active”. Also, the selectivity ratio in data set [1] is above 15. Besides, the IC50 with HEp-2 amounted to 27 µM. The IC50 at 24 h in data set [2] was above 400 µM.
